Laboratory results: ChEMBL document CHEMBL1130097, “Synthesis and anti-HIV-1 activity of a series of 1-alkoxy-5-alkyl-6-(arylthio)uracils” (J Med Chem, 1997)
pEC50, pIC50: −log10 of the molar value.

Assays:
[1] = (§1) Selectivity Index measured as ratio of CC50 to that of EC50.; assay type: functional, CCRF-CEM
CEM-SS [2] = assay: Cytotoxic concentration required to reduce the viability of mock infected CEM-SS cells by 50%.; assay type: functional; conditions: Homo sapiens
[3] = tested on: Human immunodeficiency virus 1; assay: Concentration required to achieve 50% protection of CEM-SS cells against the cytopathic effect of HIV-1.; assay type: functional, organism-based; conditions: Human immunodeficiency virus 1, CEM-SS
CEM-V [4] = assay: Inhibition of HIV-1 replication in CEM-V cells; assay type: functional, cell-based; conditions: Homo sapiens
CEM-V [5] = assay: Cytotoxic concentration required to reduce the viability of mock-infected CEM-V cells by 50%; assay type: functional; conditions: Homo sapiens
[6] = as §1; assay type: functional
CEM-SS [7] = assay: Cytotoxic concentration required to reduce the viability of mock infected CEM-SS by 50%.; assay type: functional; conditions: Homo sapiens
[8] = tested on: Avian myeloblastosis virus; assay: Inhibitory effect on recombinant AMV reverse transcriptase; assay type: functional
Summary of the method: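 Recombinant RT (0.05 unit of HIV-1, AMV or Mo-MuLV) in 50 mM Tris-HCl pH 7.8, 50 mM KCl, 30 mM MgCl2, 1 mM DTT and 0.01% Triton X-100. Template poly r(A)d(T)12-18 (5.0 μg) with 0.5 μCi [3H]dTTP. Compound added in DMSO (final below 1%), 1 h at 37 °C. Reaction stopped with cold 20% TCA and precipitate counted. […] Means of at least three independent experiments run in duplicate.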

[9] = Cytotoxic concentration for inhibition of HIV-1 replication in human peripheral Blood mononuclear cells.(PBMCs); assay type: functional
[10] = Effective concentration for inhibition of HIV-1 replication in human peripheral Blood mononuclear cells.(PBMCs); assay type: functional
Summary of the method: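 PBMCs from healthy seronegative donors were isolated on Ficoll-Hypaque and stimulated 24 h with PHA (10 μg/mL). Cells at 1×10^6 cells/mL were infected with HIV-1 HTLV-IIIB at MOI 0.01, with 2-h adsorption followed by three washes. Culture was in RPMI 1640 with IL-2 (2 U/mL) and 10% FBS with compound at 37 °C, split 1:2 with fresh drug on days 4 and 8. On day 12, supernatant p24 was measured by ELISA in triplicate. […] Means of two independent experiments run in duplicate.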

CCRF-CEM [11] = assay: Effective concentration for inhibition of […] replication in CEM cells.; assay type: functional, cell-based; conditions: Homo sapiens
CCRF-CEM [12] = assay: Cytotoxic concentration for inhibition of […] replication in CEM cells.; assay type: functional; conditions: Homo sapiens
[13] = tested on: Avian myeloblastosis virus; assay: Inhibitory effect on recombinant AMV reverse transcriptase (Avian Myeloblastosis Virus, AMV); assay type: functional
Summary of the method: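 Recombinant RT (0.05 unit each of HIV-1, AMV or Mo-MuLV enzyme) in 50 mM Tris-HCl pH 7.8, 50 mM KCl, 30 mM MgCl2, 1 mM DTT, 0.01% Triton X-100, with poly r(A)d(T)12-18 template and [3H]dTTP. Compounds added from DMSO (final below 1%), 1 h at 37 °C. Stopped with cold 20% TCA; precipitate counted.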

[14] = Selectivity Index measured as ratio of CC50 to that of EC50 in PBMCs; assay type: functional
Summary of the method: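 HIV-1 (HTLV-IIIB) in PHA-stimulated PBMCs from healthy seronegative donors. Cells were infected at MOI 0.01 for 2 h, washed, then grown with compound in RPMI 1640 with IL-2 and 10% FBS at 37 °C. Cultures were split 1:2 with fresh compound on days 4 and 8. p24 was read by ELISA on day 12. Cytotoxicity was measured by [3H]thymidine incorporation. SI = CC50/EC50, means of two independent experiments in duplicate.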

SMILES	Selectivity index [1]	CC50 (CEM-SS [2])	pEC50 [3]	other results
CCCOn1c(Sc2cc(C)cc(C)c2)c(CC)c(=O)[nH]c1=O	154	54 µM	6.46	–
O=c1[nH]cnc2c1ncn2[C@H]1CC[C@@H](CO)O1 [DIDANOSINE]	–	–	–	pEC50 (CEM-V [4]): 5.55; CC50 (CEM-V [5]): > 10 µM; Selectivity index [6]: > 3.6
CCCOn1c(Sc2cc(C)cc(C)c2)c(C(C)C)c(=O)[nH]c1=O	–	–	7.19	CC50 (CEM-SS [7]): 33 µM; pIC50 [8]: < 4.00; CC50 [9]: 70 µM; pEC50 [10]: 6.82
COCCOn1c(Sc2cc(C)cc(C)c2)c(C(C)C)c(=O)[nH]c1=O	223	96 µM	6.37	–
Cc1c(Sc2ccccc2)n(COCCO)c(=O)[nH]c1=O [HEPT]	48	–	–	pEC50 (CCRF-CEM [11]): 5.08; CC50 (CCRF-CEM [12]): 400 µM
CCCOn1c(Sc2cccc(C)c2)c(C(C)C)c(=O)[nH]c1=O	41	40 µM	6.01	–
O=C(O)P(=O)(O)O [FOSCARNET SODIUM]	–	–	–	pIC50 [13]: 5.03
CCc1c(Sc2cc(C)cc(C)c2)n(OCc2ccccc2)c(=O)[nH]c1=O	>35	> 200 µM	5.24	–
Cc1cc(C)cc(Sc2c(C(C)C)c(=O)[nH]c(=O)n2OCCOc2ccccc2)c1	35	16 µM	6.34	–
CC(C)c1c(Sc2cc(F)cc(F)c2)n(OCCCO)c(=O)[nH]c1=O	20	150 µM	5.12	–
Cc1cc(C)cc(Sc2c(C)c(=O)[nH]c(=O)n2OCc2ccccc2)c1	>20	> 200 µM	5.00	–
Cc1cc(C)cc(Sc2c(C(C)C)c(=O)[nH]c(=O)n2OCc2ccccc2)c1	2.8	24 µM	5.07	–
Cc1cc(C)cc(Sc2c(C)c(=O)[nH]c(=O)n2OCCc2ccccc2)c1	>39	–	5.51	CC50 (CEM-SS [7]): > 121 µM
Cc1cc(C)cc(Sc2c(C(C)C)c(=O)[nH]c(=O)n2OCCc2ccccc2)c1	31	15 µM	6.31	–
CCCc1c(Sc2cc(C)cc(C)c2)n(OCCc2ccccc2)c(=O)[nH]c1=O	41	29 µM	6.15	–
CC(C)c1c(Sc2ccccc2)n(OCCCO)c(=O)[nH]c1=O	8.9	170 µM	4.72	–
Cc1cc(C)cc(Sc2c(C3CC3)c(=O)[nH]c(=O)n2OCCCO)c1	8.5	128 µM	4.82	–
Cc1cc(C)cc(Sc2c(C)c(=O)[nH]c(=O)n2OCCCO)c1	25	140 µM	5.26	–
CCCOn1c(Sc2ccc(C)cc2)c(C(C)C)c(=O)[nH]c1=O	–	–	–	CC50 (CEM-SS [7]): 69 µM
CCCc1c(Sc2cc(C)cc(C)c2)n(OCc2ccccc2)c(=O)[nH]c1=O	11	114 µM	4.99	–
CCCOn1c(Sc2cccc(F)c2)c(C(C)C)c(=O)[nH]c1=O	38	72 µM	5.72	–

SMILES	Selectivity index [1]	CC50 (CEM-SS [2])	pEC50 [3]	other results
CCc1c(Sc2cc(C)cc(C)c2)n(OCCOC)c(=O)[nH]c1=O	69	136 µM	5.71	–
CCCOn1c(Sc2ccccc2C)c(C(C)C)c(=O)[nH]c1=O	2.9	41 µM	4.86	–
CCCOn1c(Sc2cc(C)cc(C)c2)c(C)c(=O)[nH]c1=O	69	64 µM	6.03	–
Cc1cc(C)cc(Sc2c(C3CC3)c(=O)[nH]c(=O)n2OCc2ccccc2)c1	>13	> 200 µM	4.80	–
CCc1c(Sc2cc(C)cc(C)c2)n(OCCCO)c(=O)[nH]c1=O	228	123 µM	6.27	–
Cc1cccc(CCOn2c(Sc3cc(C)cc(C)c3)c(C(C)C)c(=O)[nH]c2=O)c1	15	13 µM	6.08	–
CCCCOn1c(Sc2cc(C)cc(C)c2)c(CC)c(=O)[nH]c1=O	41	40 µM	6.01	–
CCCOn1c(Sc2ccccc2)c(C(C)C)c(=O)[nH]c1=O	11	75 µM	5.17	–
CC(C)c1c(Sc2cccc(F)c2)n(OCCCO)c(=O)[nH]c1=O	–	3.4 µM	–	–
CCCOn1c(Sc2cc(F)cc(F)c2)c(C(C)C)c(=O)[nH]c1=O	>84	> 200 µM	5.62	–
Cc1cc(C)cc(Sc2c(C(C)C)c(=O)[nH]c(=O)n2OCCCO)c1	395	75 µM	6.72	–
Cc1cc(C)cc(Sc2c(C3CC3)c(=O)[nH]c(=O)n2OCCc2ccccc2)c1	7.1	43 µM	5.22	–
CCCc1c(Sc2cc(C)cc(C)c2)n(OCCCO)c(=O)[nH]c1=O	13	107 µM	5.09	–
CCCCOn1c(Sc2cc(C)cc(C)c2)c(C(C)C)c(=O)[nH]c1=O	71	30 µM	6.38	–
Cc1cccc(Sc2c(C(C)C)c(=O)[nH]c(=O)n2OCCCO)c1	28	118 µM	5.33	–
Nc1ccn([C@H]2CC[C@@H](CO)O2)c(=O)n1 [ZALCITABINE]	>53	> 10 µM	6.72	–
CCCOn1c(Sc2cc(C)cc(C)c2)c(CCC)c(=O)[nH]c1=O	18	45 µM	5.59	–
CCc1c(Sc2cc(C)cc(C)c2)n(OCCc2ccccc2)c(=O)[nH]c1=O	78	36 µM	6.34	–
CCCOn1c(Sc2cc(C)cc(C)c2)c(C2CC2)c(=O)[nH]c1=O	4.9	30 µM	5.21	–
Cc1cn([C@H]2C[C@H](N=[N+]=[N-])[C@@H](CO)O2)c(=O)[nH]c1=O [ZIDOVUDINE]	>220	> 1 µM	8.35	CC50 [9]: 149 µM; pEC50 [10]: 8.05; Selectivity index [14]: 16556
